The values below come from publication PMC2634825 (Molecular pharmaceutics, 2009).

Series [1] is described as follows: Biodistribution in athymic nude mice bearing MDA-MB-435 breast cancer xenografts. The series is classed as in vivo. The following applies: mouse; for tissue to tissue ratio at 2 h: female, athymic nu/nu, tumor and muscle, iv, total radioactivity; for tissue uptake at 0.5 h / tissue uptake at 2 h: in vivo; for tissue uptake at 0.5 h: 30 min p.i.; for tissue uptake at 2 h: 120 min p.i. In outline: (§1)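 Female athymic nu/nu mice (4–5 weeks old) received 5 × 10⁶ cells s.c. into both mammary fat pads (MDA-MB-435) or both upper flanks (U87MG) and were used 2–4 weeks later with 0.05–0.4 g tumors. Each got ~2 μCi of HPLC-purified tracer in 0.1 mL saline i.v. via the tail vein. Four mice per time point were killed at 30, 60 and 120 min by pentobarbital overdose. Organs were weighed and γ-counted as %ID/g; T/B values are means ± SD.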

Series [2] in a line: Biodistribution in athymic nude mice bearing U87MG glioma xenografts. The following applies: mouse; for tissue to tissue ratio at 0.5 h / tissue to tissue ratio at 2 h: female, athymic nu/nu, iv, total radioactivity; for tissue uptake at 0.5 h / tissue uptake at 2 h: in vivo; for tissue uptake at 0.5 h: 30 min p.i.; for tissue uptake at 2 h: 120 min p.i. The series is classed as in vivo. The essentials: as §1

In a further series the test system is tumor-bearing mouse. Kind of series: Blocking experiment. The series is classed as in vivo, mice. In outline:
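Tumour-bearing nude mice were given ~2 μCi of the 99mTc-labelled tracer i.v. together with ~350 μg (~14 mg/kg) excess unlabelled cyclic RGD dimer. The blocker was dissolved in the dose solution at 1.75 mg/mL and filtered. Four animals were killed at 1 h p.i. by pentobarbital overdose, and organ %ID/g was compared with unblocked animals at the same time point.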

A further series relates to normal athymic nude mice. The series can be described thus: Metabolism study. The series is classed as in vivo. The essentials:
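Two normal athymic nude mice per tracer each received 100–120 μCi i.v. via the tail vein. Urine was collected by manual void at 30 and 120 min, mixed with an equal volume of 20% aqueous acetonitrile, centrifuged at 8,000 rpm and filtered (0.20 μ). Feces collected at 2 h were suspended in 2 mL 20% acetonitrile, vortexed and centrifuged.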

Series [3] concerns athymic nude mice bearing U87MG glioma xenografts. Kind of series: Biodistribution in athymic nude mice bearing U87MG glioma xenografts. The following applies: over the 2 h study period. The format is in vivo. In outline:
as §1

The mark [4] stands for this setting: kidney uptake, MDA-MB-435 model.
[5] abbreviates: muscle uptake, MDA-MB-435 model.
Setting [6] is: tumor uptake, MDA-MB-435 breast tumor.
Setting [7] is: blood uptake (blood clearance), U87MG model.

“Also recorded” adds a separate entry of the source.

By tissue uptake is commonly meant the percentage of the injected dose found per gram of tissue. A higher tissue uptake goes with strong accumulation.

Regarding `N=C(N)NCCC[C@@H]1NC(=O)[C@H](CCCCNC(=O)CCOCCOCCOCCOCCNC(=O)CC[C@H](NC(=O)c2ccc(NN)nc2)C(=O)NCCOCCOCCOCCOCCC(=O)NCCCC[C@@H]2NC(=O)[C@@H](Cc3ccccc3)NC(=O)[C@H](CC(=O)O)NC(=O)CNC(=O)[C@H](CCCNC(=N)N)NC2=O)NC(=O)[C@@H](Cc2ccccc2)NC(=O)[C@H](CC(=O)O)NC(=O)CNC1=O` [^99mTc-2PEG4-dimer, [^99mTc(HYNIC-2PEG4-dimer)(tricine)(TPPTS)], metal not drawn], the tissue to tissue ratio at 2 h in series [1] came out at 6.52 ± 1.72; in series [2] (tumor and liver) it was 3.33 ± 0.64; in series [2] (tumor and whole blood), 29.1 ± 8.54. Also, the tissue uptake at 0.5 h in series [1] (setting [4]) worked out at 14.4 ± 4.09 %ID/g; in series [1] (liver uptake, MDA-MB-435 model), 2.97 ± 0.63 %ID/g; in series [1] (setting [5]), 1.76 ± 0.56 %ID/g; in series [1] (setting [6]), 5.2 ± 1.74 %ID/g; in series [2] (kidney uptake, U87MG model), 20.8 ± 2.32 %ID/g; in series [2] (muscle uptake, U87MG model), 2.18 ± 0.37 %ID/g. In series [2] (tumor uptake, U87MG glioma), this compound displayed a tissue uptake at 0.5 h of 11.2 ± 1.96 %ID/g. Also, the tissue uptake at 2 h in series [1] (setting [4]) stood at 13.8 ± 5.36 %ID/g; in series [1] (liver uptake, MDA-MB-435 model) it was 3.27 ± 1.09 %ID/g; in series [1] (setting [5]), 1.51 ± 0.35 %ID/g; in series [1] (setting [6]), 9.77 ± 2.66 %ID/g; in series [2] (kidney uptake, U87MG model), 10.2 ± 1.37 %ID/g; in series [2] (muscle uptake, U87MG model) it was 1.27 ± 0.2 %ID/g. In addition, in series [2] (tumor uptake, U87MG glioma), the tissue uptake at 2 h amounted to 8.31 ± 2.31 %ID/g. The tissue to tissue ratio at 0.5 h came to 2.59 ± 0.45 in series [2] (tumor and liver); 9.63 ± 1.32 in series [2] (tumor and whole blood). In addition, the “uptake in the blood and kidneys in the presence of E[c(RGDfK)]2” value in the series on tumor-bearing mouse (60 min p.i., versus without blocking agent) is “comparable”. Also, the “tumor uptake on co-injection of excess E[c(RGDfK)]2” value in the series on tumor-bearing mouse (result in words) was “partially blocked”. Besides, the “metabolic stability during excretion from renal and hepatobiliary routes” value in the series with normal athymic nude mice (urine and feces over 2 h) is “high metabolic stability; also recorded: remained intact; also recorded: very high metabolic stability”.
`N=C(N)NCCC[C@@H]1NC(=O)[C@H](CCCCNC(=O)CCOCCOCCOCCOCCNC(=O)CC[C@H](NC(=O)CCOCCOCCOCCOCCNC(=O)c2ccc(NN)nc2)C(=O)NCCOCCOCCOCCOCCC(=O)NCCCC[C@@H]2NC(=O)[C@@H](Cc3ccccc3)NC(=O)[C@H](CC(=O)O)NC(=O)CNC(=O)[C@H](CCCNC(=N)N)NC2=O)NC(=O)[C@@H](Cc2ccccc2)NC(=O)[C@H](CC(=O)O)NC(=O)CNC1=O` [^99mTc-3PEG4-dimer, [^99mTc(HYNIC-3PEG4-dimer)(tricine)(TPPTS)], metal not drawn]: the tissue to tissue ratio at 0.5 h in series [2] (tumor and liver) amounted to 2.13 ± 0.87; in series [2] (tumor and whole blood) it was 6.72 ± 2.88. For the same compound, the tissue to tissue ratio at 2 h in series [2] (tumor and liver) stood at 3.49 ± 1.64; in series [2] (tumor and whole blood) it was 48.8 ± 18.7. For the same compound, the tissue uptake at 0.5 h came out at 1.02 ± 0.22 %ID/g in series [2] (setting [7]); 17.6 ± 0.73 %ID/g in series [2] (kidney uptake, U87MG model); 3.14 ± 0.18 %ID/g in series [2] (liver uptake, U87MG model); 1.45 ± 0.2 %ID/g in series [2] (muscle uptake, U87MG model); 8.17 ± 0.68 %ID/g in series [2] (tumor uptake, U87MG glioma). For the same compound, the tissue uptake at 2 h in series [2] (setting [7]) was 0.17 ± 0.02 %ID/g; in series [2] (kidney uptake, U87MG model) it was 9.89 ± 1.2 %ID/g; in series [2] (liver uptake, U87MG model), 2.92 ± 0.77 %ID/g; in series [2] (muscle uptake, U87MG model) it was 1 ± 0.22 %ID/g; in series [2] (tumor uptake, U87MG glioma) it was 9.74 ± 3.22 %ID/g; in series [2] (tumor uptake, U87MG glioma, tumor size 0.5 g – 1.6 g or 500 – 1700 mm^3) it was 4 to 6 %ID/g. This compound also had a tissue uptake at 2 h in series [2] (tumor uptake, U87MG glioma, tumor size <0.05 g or <50 mm^3) of 2 to 4 %ID/g. Further, the “glioma uptake relative to ^99mTc-PEG4-monomer” value in series [3] is around 3 ×. Also, in the series on normal athymic nude mice (feces at 120 min p.i.), the “metabolism during excretion from the hepatobiliary route” value is listed as ~ 30%. Also, the “metabolic stability during excretion from the renal route” value with normal athymic nude mice (urine at 30 and 120 min p.i.) is “remained intact”.
`N=C(N)NCCC[C@@H]1NC(=O)[C@H](CCCCNC(=O)CC[C@H](NC(=O)CCOCCOCCOCCOCCNC(=O)c2ccc(NN)nc2)C(=O)NCCCC[C@@H]2NC(=O)[C@@H](Cc3ccccc3)NC(=O)[C@H](CC(=O)O)NC(=O)CNC(=O)[C@H](CCCNC(=N)N)NC2=O)NC(=O)[C@@H](Cc2ccccc2)NC(=O)[C@H](CC(=O)O)NC(=O)CNC1=O` [^99mTc-PEG4-dimer, [^99mTc(HYNIC-PEG4-dimer)(tricine)(TPPTS)], metal not drawn, reference compound]: the tissue to tissue ratio at 2 h in series [1] was 2.91 ± 0.6. In series [1] (setting [6]), the tissue uptake at 0.5 h amounted to 3.49 ± 0.62 %ID/g and the tissue uptake at 2 h is 3.82 ± 0.54 %ID/g.
